Results taken from article PMC3523195 (Bioorganic & medicinal chemistry, 2011).
Marks after values point to notes of the source that are not given here.

Columns and labels:
[1] = system: laccase and melanin formation in C. neoformans; details: cited from earlier work
[2] = system: C. neoformans var. grubii; assay: microtiter plate assay of melanization in liquid medium; assay type: cell-based, Cryptococcus neoformans var. grubii; details: for Melanization of treated cells, observed visually: 10 days, 30 °C
[3] = system: melanized C. neoformans var. gattii; assay: halo assay; assay type: cell-based, Cryptococcus neoformans var. gattii (MAT α, serotype B)
Outline: (§1)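 Paper disks (6.5 mm) were loaded from DMSO stock solutions and air-dried 3 h at RT, then placed on lawns of target cells. The medium was defined minimal agar with 1 mM L-dopa, dopamine or epinephrine to give melanized cells. Doses were 20 μg/disk test compound, or 10 μg test compound with or without 2 μg amphotericin B per disk. Plates ran 6–8 days at 30 °C, and halo diameter (mm) and clarity were recorded.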

[4] = system: melanized C. neoformans var. grubii; assay: halo assay; assay type: cell-based, Cryptococcus neoformans var. grubii (MAT α, H99 serotype A); details: for Halo diameter: var. grubii
Outline: as §1

[5] = 10 μg per disk, 1 mM L-dopa, 6 days
[6] = 20 μg per disk, 1 mM L-dopa in minimal medium, 6 to 8 days
[7] = 20 μg per disk, 1 mM dopamine in minimal medium, 6 to 8 days
[8] = 20 μg per disk, 1 mM epinephrine in minimal medium, 6 to 8 days
[9] = 20 μg/disk, 1 mM L-dopa, 30 °C, 6 to 8 days

SMILES: C[C@@H](c1ncncc1F)[C@](O)(Cn1cncn1)c1ccc(F)cc1F [voriconazole]
- Inhibition of laccase and consequent melanin formation in C. neoformans [1]: inhibition of laccase and consequent melanin formation

SMILES: O=C(O)CNCP(=O)(O)O [glyphosate]
- Inhibition of melanization of C. neoformans [1]: reported to inhibit melanization
- Inhibitory activity on growth or melanization ([2]; 200 μg/mL, under the authors' conditions): no significant inhibitory activity
- Melanization of treated cells, observed visually ([2]; 200 μg/mL, 1 mM catecholamine): growth of melanized cells was observed

SMILES: CC[C@H]1CCCC[C@@]2(C[C@@H]3CC[C@@H]4[C@H](C(=O)OCCCCCCCCCCCCCCCC(=O)N(CCCN)CCCCN)[C@]5(CCC[C@@H](C)O5)NC(=[N+]34)N2)O1.[Cl-] [compound 1, ptilomycalin A]
- Melanization of treated cells, observed visually ([2]; 0.8 μg/mL, 1 mM catecholamine (epinephrine, dopamine or L-dopa)): only non-melanized cells grew
- Melanization of treated cells ([2]; 0.8 μg/mL, after 21 days): remained non-melanized
- Halo diameter [3, 5]: 9.50 ^b mm
- Halo diameter [3, 6]: 17 ^c mm
- Halo diameter [3, 7]: 18 ^c mm
- Halo diameter [3, 8]: 12 ^c mm
- Appearance of the halo surrounding the disk ([4]; 10 μg per disk, alone, 1 mM L-dopa): presence of non-melanized cells on the halo surrounding the disk
- Appearance of the halo surrounding the disk [4, 9]: a halo of non-melanized cells were observed
- Interaction with AMB in halo assay ([4]; 1 10 μg combined with AMB 2 μg per disk, 1 mM L-dopa): synergizes the fungicidal activity of AMB
- Halo diameter [4, 5]: 13.5 ^b mm
- Halo diameter [4, 6]: 17 ^c mm
- Halo diameter [4, 7]: 15 ^c mm
- Halo diameter [4, 8]: 12 ^c mm

SMILES: C[C@@H]1[C@H](O)[C@@H](C)/C=C/C=C/C=C/C=C/C=C/C=C/C=C/[C@H](O[C@@H]2O[C@H](C)[C@@H](O)[C@H](N)[C@@H]2O)C[C@@H]2O[C@](O)(C[C@@H](O)C[C@@H](O)[C@H](O)CC[C@@H](O)C[C@@H](O)CC(=O)O[C@H]1C)C[C@H](O)[C@H]2C(=O)O [AMB, amphotericin B, reference compound]
- Melanization of treated cells, observed visually ([2]; 0.0625 μg/mL, 1 mM catecholamine): growth of melanized cells was observed
- Appearance of the halo surrounding the disk ([4]; 2 μg per disk, alone, 1 mM L-dopa): clear zone of inhibition
- Appearance of the halo surrounding the disk [4, 9]: very clear zone of inhibition

SMILES: Clc1ccc(COC(Cn2ccnc2)c2ccc(Cl)cc2Cl)c(Cl)c1 (stereo not drawn) [MCZ, miconazole]
- Melanization of treated cells, observed visually ([2]; 0.5 μg/mL, 1 mM catecholamine): growth of melanized cells was observed
